Source: PubChem (Johns Hopkins Ion Channel Center)
Rows were chosen to be rich in hits. Some 3.7% of all compounds tested hit in one or more screens of this group.
KCNQ1 inh = inhibitors of human KCNQ1 channel, primary screen, cell-based, thallium flux, high-throughput | Potassium voltage-gated channel subfamily KQT member 1 (Homo sapiens), P51787 | B-score at 10 µM | AID 2642, 2010 | hit rate 1.3% among 310,000 | CHO-K1 KCNQ1, FluxOR thallium flux fluorescence; active compounds read high;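 active = compounds whose thallium flux B-score, printed positive for inhibition, exceeds three library SD while starting fluorescence stays within three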;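 note: channel opened by potassium depolarization with thallium stimulus after 20 min compound exposure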
Kir21 inh = inhibitors of mouse Kir2.1 inward-rectifier potassium channel | Inward rectifier potassium channel 2 (Mus musculus), P35561 | HEK293-Kir2.1, FluxOR thallium flux fluorescence; active compounds read low | B-score at 10 µM | hit rate 0.85% among 310,000 | AID 1672, 2009;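 active = fluorescence ratio B-score at or below minus 3 SD of library scores, with starting-brightness B-score within 2 SD, cut at about -4.2 in these data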;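 note: channel flux triggered by added potassium and thallium sulfate stimulus; B-score of peak minus minimum fluorescence over baseline after thallium stimulus; more negative B-score means stronger Kir2.1 block with less thallium influx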
KCNK3 inh = human KCNK3 channel inhibitors, primary screen, CHO cells, FluxOR thallium flux, B-score. Potassium channel subfamily K member 3 (Homo sapiens), O14649. FluxOR fluorescence; active compounds read low. B-score at 10 µM. hit rate 0.84% among 340,000;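 active = B-score under library mean minus 4 SD, starting fluorescence ratio at most library mean plus 5 SD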;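 note: more negative B-score means stronger inhibition of thallium flux through KCNK3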
KCNK9 inh = KCNK9 potassium channel inhibitors, primary screen, HEK293 cells, thallium flux; Potassium channel subfamily K member 9 (Homo sapiens), Q9NPC2; FluxOR thallium flux fluorescence; active compounds read low; B-score at 10 µM; hit rate 1.2% among 310,000;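 active = ratio B-score over 3 SD below the library mean, with starting fluorescence within 5 SD of its mean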;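 note: negative B-score means less thallium flux so channel inhibition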
hERG protect = hERG rescue from dofetilide block, primary screen, cell-based, CHO-hERG, FluxOR thallium flux, dofetilide IC70 | dofetilide IC70 present | activation (rescue from dofetilide block), less the hit threshold, % at 10 µM | hit rate 0.51% among 310,000;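 active = activation above the mean of controls blocked by dofetilide plus 5 SD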;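 note: thallium influx through hERG after potassium depolarization seen as dye fluorescence rise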
Target sequence (Q12809 whole entry, looked up): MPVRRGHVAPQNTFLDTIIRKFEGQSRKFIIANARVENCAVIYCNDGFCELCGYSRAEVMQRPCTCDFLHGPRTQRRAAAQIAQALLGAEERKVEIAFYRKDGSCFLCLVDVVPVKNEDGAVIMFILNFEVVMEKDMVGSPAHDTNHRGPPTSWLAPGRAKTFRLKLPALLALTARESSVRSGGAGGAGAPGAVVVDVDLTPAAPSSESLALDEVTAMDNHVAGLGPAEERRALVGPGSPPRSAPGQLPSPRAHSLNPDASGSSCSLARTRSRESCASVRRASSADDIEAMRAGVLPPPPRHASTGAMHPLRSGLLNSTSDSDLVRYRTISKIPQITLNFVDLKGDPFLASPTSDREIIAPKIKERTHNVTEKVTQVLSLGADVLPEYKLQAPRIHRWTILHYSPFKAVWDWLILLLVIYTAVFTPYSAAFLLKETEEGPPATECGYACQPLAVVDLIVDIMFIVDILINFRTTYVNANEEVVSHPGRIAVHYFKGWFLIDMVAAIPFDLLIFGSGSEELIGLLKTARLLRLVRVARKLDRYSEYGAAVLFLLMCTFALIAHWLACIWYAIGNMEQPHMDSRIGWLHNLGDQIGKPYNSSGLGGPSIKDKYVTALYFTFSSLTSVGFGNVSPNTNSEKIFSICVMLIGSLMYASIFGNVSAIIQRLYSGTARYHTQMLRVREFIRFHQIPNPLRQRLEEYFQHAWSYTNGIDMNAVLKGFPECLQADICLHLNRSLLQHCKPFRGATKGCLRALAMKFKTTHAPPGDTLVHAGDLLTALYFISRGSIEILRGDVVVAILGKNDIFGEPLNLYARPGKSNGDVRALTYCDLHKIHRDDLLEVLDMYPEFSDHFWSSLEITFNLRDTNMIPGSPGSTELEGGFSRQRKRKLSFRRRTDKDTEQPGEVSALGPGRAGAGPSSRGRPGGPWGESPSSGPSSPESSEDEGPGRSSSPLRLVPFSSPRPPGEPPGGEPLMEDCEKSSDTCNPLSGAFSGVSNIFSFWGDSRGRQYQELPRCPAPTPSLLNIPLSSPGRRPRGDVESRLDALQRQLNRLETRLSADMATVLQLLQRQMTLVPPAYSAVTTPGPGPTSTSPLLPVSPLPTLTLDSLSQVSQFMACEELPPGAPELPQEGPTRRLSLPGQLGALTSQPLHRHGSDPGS
KCNQ1 pot = potentiators or activators of KCNQ1 channel, primary screen, cell-based, thallium flux, high-throughput. Potassium voltage-gated channel subfamily KQT member 1 (Homo sapiens), P51787. CHO-K1 KCNQ1, thallium flux FluxOR fluorescence; active compounds read high. B-score at 10 µM. hit rate 0.35% among 310,000. AID 2648, 2010;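 active = fluorescence ratio B-score, a plate-corrected score, at least three library SD, with initial intensity B-score within 5 SD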
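Assay system: stable KCNQ1 CHO-K1 line; medium: assay buffer, equal DMSO in all wells; timing: 90 min dye loading and 20 min compound exposure, both at room temperature; technique: kinetic FluxOR thallium fluorescence, 10-s 1-Hz baseline, 110-s post-stimulus read; read-out basis: B score of baseline-normalized fluorescence ratio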
* hit, by the source's call; i = inactive; · = no result shown.

SMILES	KCNQ1 inh	Kir21 inh	KCNK3 inh	KCNK9 inh	hERG protect	KCNQ1 pot
O=C(COC(=O)C12CC3CC(CC(O)(C3)C1)C2)Nc1cccc(Br)c1	·	·	i	·	·	·
COc1cc(C(=O)N/C(=C\c2cn(C)c3ccccc23)C(=O)NCCCn2ccnc2)cc(OC)c1OC	i	-1.6	i	i	-4	i
S=C(N/N=C/c1ccc(Cl)cc1)N1CCOCC1	i	0	i	i	8.6*	i
COc1cccc(-n2nc(C#N)c(Cl)cc2=O)c1	i	-4.6*	i	i	-14	i
O=C(NC1CCCC1)c1cccnc1N1CCCCCC1	i	0.48	i	i	5.0*	i
CCN1C(=O)C(CC(=O)Nc2ccc(OC)cc2)N(CCc2ccc(OC)cc2)C1=S (stereo not drawn)	6*	0	i	i	-26	i
COc1ccc(OC)c(CCNC(=O)c2cccc(NC3=NC4CS(=O)(=O)CC4S3)c2)c1 (stereo not drawn)	i	-0.47	i	i	-10	i
CCOC(=O)c1cc(CC)sc1NC(=O)CN1C(=O)C(=O)N(CC(C)C)C1=O	i	1.6	i	i	-7	i
CC(C)=CCC/C(C)=C/CCC(C)NCCN1CCNCC1 (stereo not drawn)	i	-7.4*	·	i	-13	i
COc1cc(S(=O)(=O)NCC2COCCO2)ccc1-n1cnnn1 (stereo not drawn)	i	-0.01	i	i	5.8*	i
CN(CC(=O)Nc1cccc(F)c1)C(=O)/C=C/c1ccc2ccccc2n1	i	-0.01	i	i	-15	i
Cc1ccccc1-n1c(C)cc(/C=N/NC(=O)c2ccncc2)c1C	i	0.3	i	i	-14	11*
COc1ccc(NS(=O)(=O)c2cccc3nsnc23)cc1OC	i	0	i	i	-3	i
O=C(NC(=S)Nc1ccccn1)c1cc(-c2ccccc2)nc2ccccc12	i	1.6	i	i	4	8*
Cc1ccc(-n2c(SCc3cn4ccsc4n3)nc3ccccc3c2=O)cc1	7*	-0.01	i	i	-12	i
CCSc1nsc(NC(=O)Nc2ccccc2F)n1	i	-0.48	i	i	-7	i
Cc1nnc(SCC(=O)Nc2cccc(S(=O)(=O)N(C)c3ccccc3)c2)s1	6*	-2	i	i	-14	i
COc1ccc(NC(=O)CC(C)NCCCN2CCCC2=O)cc1 (stereo not drawn)	i	0.39	i	i	-9	i
COc1cc(NC(=O)C(=O)NNC(=O)C2CCCCC2)c(OC)cc1Cl	i	0.25	i	i	2	i
Cc1c(C(=O)OCC(=O)N(C)c2ccccc2)oc2ccccc12	i	0.12	i	i	-5	i
CC(C)(CSc1ccccn1)NS(=O)(=O)c1ccccc1	i	-1.1	i	i	-6	i
CCCn1c(SCC(=O)Nc2ccc3c(c2)OCCO3)n[nH]c1=O	·	·	i	·	·	·
COc1cccc(N(C(=O)Cn2nnc(-c3ccc(C)o3)n2)C(C(=O)NC(C)(C)C)c2cccs2)c1 (stereo not drawn)	i	0.66	i	i	6.4*	i
COc1ccc(NC(=O)C2(c3ccccc3)CCCC2)cc1	i	2.2	i	i	-14	i
Cc1ccc(O)c(C2=NNC(c3ccc(Cl)cc3)C2)c1 (stereo not drawn)	i	0.01	i	i	-8	i
SMILES	KCNQ1 inh	Kir21 inh	KCNK3 inh	KCNK9 inh	hERG protect	KCNQ1 pot
Cc1cc2c(cn1)C(CCC#N)(CCC#N)c1ccccc1-2	i	0.84	i	i	-6	i
CCOC(=O)C(=CNc1cccnc1Oc1ccc(C)c2c1CCC2)C(=O)OCC	i	-2.1	i	-7.2*	-8	i
CC(C)(CSc1ccccn1)NS(=O)(=O)c1ccc(Cl)cc1	i	-5.1*	i	i	-10	i
O=C(CN1CCCCC1)Nc1ccc(S(=O)(=O)c2ccc(NC(=O)CN3CCCCC3)cc2)cc1	·	·	i	·	·	·
C=CCn1c(O)c(N=NC(=S)Nc2ccc(OC)cc2)c2ccccc21	i	-5.3*	i	i	3	17*
CCOC(=O)C1=C(C)Nc2nnnn2C1c1ccccc1Cl (stereo not drawn)	·	·	i	·	·	·
CCOC(=O)C1CCCN(C(=O)C(C)(C)Oc2ccc(Cl)cc2)C1 (stereo not drawn)	i	-5*	i	i	-14	i
CCc1ccccc1Nc1ncnc2ccccc12	i	-2.4	i	i	-1	i
COc1cccc(Nc2nc(-c3cccs3)nc3ccccc23)c1	i	0.73	i	i	-10	i
CCn1nc(C)cc1-c1nnc(Sc2ncc([N+](=O)[O-])s2)n1C	11*	-2.1	i	i	-26	i
COc1ccc(/C(C)=N/Nc2nc3ccccc3n3cnnc23)cc1OC	i	0.36	·	i	-5	i
CN(C(=O)COc1cc(=O)n(C)c2ccccc12)c1ccc(Cl)cc1	i	-0.56	i	i	-12	i
O=C(NNc1ccccc1Br)C(O)(c1cccc(C(F)(F)F)c1)c1cccc(C(F)(F)F)c1	i	0.32	i	-8.3*	-6	i
O=C(COc1ccccc1)NC(=S)Nc1ccc(Br)cn1	i	-0.04	i	i	-6	22*
O=C(O)CN1C(=O)/C(=C\c2cc(Br)ccc2OCc2ccccc2Cl)SC1=S	i	0.76	i	i	-10	i
COc1ccc(/C=N\NC(=O)c2ccccc2OC)cc1COc1ccccc1C	i	1.8	i	i	-10	i
N#Cc1nc(Cc2ccccc2)oc1N1CCC(C(N)=O)CC1	i	-1.9	i	i	-6	i
N#CC1=C(N)SC(N)=C(C#N)C1CCC1CCCCC1	9*	-5.2	·	i	-30	i
Cc1ccc(-c2cc(C(=O)N/N=C/C(Br)=C/c3ccccc3)n[nH]2)o1	i	-2.5	i	-7*	-12	i
OC(CNCc1ccccc1F)COc1cccc2ccccc12 (stereo not drawn)	i	-6.9*	i	i	-7	i
CCOP(=O)(OCC)C(NC(=O)Nc1ccccc1)c1ccccc1 (stereo not drawn)	i	0.71	i	i	-9	i
